Data taken from ChEMBL document CHEMBL1949587 (Bioorg Med Chem, 2012).
Calls of active or inactive are those of the source. The calls are words filed in the database; no cut-off is given here.

Columns and labels:
HUVEC [1] = assay: Antiangiogenic activity in HUVEC co-cultured with fibroblasts assessed as inhibition of capillary-like tube formation at 4 uM after 11 days by microscopic staining method relative to control; assay type: functional; conditions: Homo sapiens, 264 h
Outline: (§1)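 Commercial co-culture kit of HUVEC and fibroblasts, given compound at final 4 or 20 μM and held at 37 °C, 5% CO₂ for 11 days. Tubes fixed with 70% ethanol and stained for CD31, then photographed under a microscope. Tube area quantified by image analysis and inhibition calculated against control taken as 100%.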

HUVEC [2] = assay: Antiangiogenic activity in HUVEC co-cultured with fibroblasts assessed as inhibition of capillary-like tube formation at 20 uM after 11 days by microscopic staining method relative to control; assay type: functional; conditions: Homo sapiens, 264 h; outline: as §1
[3] = Half life in nude mouse at 30 mg/kg, po by LC-MS/MS analysis; assay type: ADME, organism-based; design: dose 30 mg/kg, route oral; conditions: in vivo
Outline: (§2)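 Female nude mice given single oral dose in DMSO/Cremophor EL/1% Tween 80 (1:1:8 v/v/v) by stomach sonde. Blood taken at 30 min, 1, 2, 4, 7 and 24 h (n = 2/time point). Plasma precipitated with CH3CN/MeOH plus internal standard, filtered, measured by LC-MS/MS (LLOQ 20 ng/mL). Parameters by non-compartmental analysis; CL given as CL/F.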

[4] = AUC (0 to 24 hrs) in nude mouse at 30 mg/kg, po by LC-MS/MS analysis; assay type: ADME, organism-based; design: time < 24 hr, dose 30 mg/kg, route oral; conditions: plasma
[5] = Oral bioavailability in nude mouse at 10 mg/kg by LC-MS/MS analysis; assay type: ADME, organism-based; conditions: in vivo; outline: as §2
[6] = Antiproliferative activity against human COLO320DM cells assessed as cell growth inhibition; assay type: cell-based; conditions: COLO 320DM
DLD-1 = assay: Antiproliferative activity against human DLD1 cells assessed as cell growth inhibition; assay type: cell-based
HCT-15 = assay: Antiproliferative activity against human HCT15 cells assessed as cell growth inhibition; assay type: cell-based
NCI-H441 = assay: Antiproliferative activity against human NCI-H441 cells assessed as cell growth inhibition; assay type: cell-based
MCF7 = assay: Antiproliferative activity against human MCF7 cells assessed as cell growth inhibition; assay type: cell-based
IGROV-1 = assay: Antiproliferative activity against human IGROV1 cells assessed as cell growth inhibition; assay type: cell-based
[7] = Antiproliferative activity against human IGROV1/T8 cells assessed as cell growth inhibition; assay type: cell-based; conditions: IGROV-1
PC-3 = assay: Antiproliferative activity against human PC3 cells assessed as cell growth inhibition; assay type: cell-based
BXPC-3 = assay: Antiproliferative activity against human BxPC3 cells assessed as cell growth inhibition; assay type: cell-based
MKN-45 = assay: Antiproliferative activity against human MKN45 cells assessed as cell growth inhibition; assay type: cell-based
NCI-N87 = assay: Antiproliferative activity against human NCI-N87 cells assessed as cell growth inhibition; assay type: cell-based
Huh-7 = assay: Antiproliferative activity against human HuH7 cells assessed as cell growth inhibition; assay type: cell-based
[8] = Antiproliferative activity against human 10C9 cells assessed as cell growth inhibition; assay type: cell-based
CCRF-CEM = assay: Antiproliferative activity against human CCRF-CEM cells assessed as cell growth inhibition; assay type: cell-based
[9] = biological target: Macrophage-stimulating protein receptor (Homo sapiens, UniProt Q04912); assay: Inhibition of RON
Macrophage-stimulating protein receptor, sequence (Q04912 25-304 limits assumed): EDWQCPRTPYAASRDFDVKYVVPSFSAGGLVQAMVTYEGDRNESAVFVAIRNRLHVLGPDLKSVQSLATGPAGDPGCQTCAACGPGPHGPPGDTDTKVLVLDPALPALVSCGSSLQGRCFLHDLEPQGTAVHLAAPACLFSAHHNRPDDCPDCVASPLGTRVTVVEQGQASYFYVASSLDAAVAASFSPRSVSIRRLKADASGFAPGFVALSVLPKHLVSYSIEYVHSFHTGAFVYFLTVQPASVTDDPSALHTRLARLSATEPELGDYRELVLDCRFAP
Macrophage-stimulating protein receptor, sequence (Q04912 310-1400 limits assumed): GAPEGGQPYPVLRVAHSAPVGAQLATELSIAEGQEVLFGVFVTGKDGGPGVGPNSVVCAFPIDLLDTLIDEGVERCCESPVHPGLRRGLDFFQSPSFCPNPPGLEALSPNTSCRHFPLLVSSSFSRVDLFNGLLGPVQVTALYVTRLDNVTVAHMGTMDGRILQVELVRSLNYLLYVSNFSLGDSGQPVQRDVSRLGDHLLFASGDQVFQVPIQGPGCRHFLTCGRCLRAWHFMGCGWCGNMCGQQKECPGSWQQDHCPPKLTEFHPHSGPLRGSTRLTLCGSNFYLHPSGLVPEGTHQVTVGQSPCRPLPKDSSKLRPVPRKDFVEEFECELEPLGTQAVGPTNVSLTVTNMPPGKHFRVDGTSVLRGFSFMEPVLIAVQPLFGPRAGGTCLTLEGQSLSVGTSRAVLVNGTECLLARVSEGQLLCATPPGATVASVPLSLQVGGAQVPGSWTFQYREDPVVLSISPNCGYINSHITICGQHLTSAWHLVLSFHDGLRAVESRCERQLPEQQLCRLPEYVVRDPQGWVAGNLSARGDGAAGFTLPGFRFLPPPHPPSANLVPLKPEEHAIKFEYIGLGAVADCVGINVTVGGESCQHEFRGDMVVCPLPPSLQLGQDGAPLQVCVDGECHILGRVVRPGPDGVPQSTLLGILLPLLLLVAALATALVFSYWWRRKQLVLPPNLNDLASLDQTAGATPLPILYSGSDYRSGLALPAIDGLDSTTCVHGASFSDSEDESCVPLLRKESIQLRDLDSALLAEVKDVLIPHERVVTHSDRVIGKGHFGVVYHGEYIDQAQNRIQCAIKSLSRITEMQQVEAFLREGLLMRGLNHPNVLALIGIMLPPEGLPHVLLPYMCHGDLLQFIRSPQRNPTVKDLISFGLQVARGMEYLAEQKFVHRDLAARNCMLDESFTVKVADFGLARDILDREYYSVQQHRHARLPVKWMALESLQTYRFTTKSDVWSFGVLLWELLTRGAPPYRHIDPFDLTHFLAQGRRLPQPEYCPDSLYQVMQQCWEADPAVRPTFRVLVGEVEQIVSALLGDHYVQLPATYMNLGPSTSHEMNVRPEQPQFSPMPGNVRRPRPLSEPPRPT

[10] = biological target: Receptor-type tyrosine-protein kinase FLT3 (Homo sapiens, UniProt P36888); assay: Inhibition of FLT3
[11] = biological target: Epithelial discoidin domain-containing receptor 1 (Homo sapiens, UniProt Q08345); assay: Inhibition of DDR1
Epithelial discoidin domain-containing receptor 1, sequence (Q08345 whole entry, the tested form may be a part): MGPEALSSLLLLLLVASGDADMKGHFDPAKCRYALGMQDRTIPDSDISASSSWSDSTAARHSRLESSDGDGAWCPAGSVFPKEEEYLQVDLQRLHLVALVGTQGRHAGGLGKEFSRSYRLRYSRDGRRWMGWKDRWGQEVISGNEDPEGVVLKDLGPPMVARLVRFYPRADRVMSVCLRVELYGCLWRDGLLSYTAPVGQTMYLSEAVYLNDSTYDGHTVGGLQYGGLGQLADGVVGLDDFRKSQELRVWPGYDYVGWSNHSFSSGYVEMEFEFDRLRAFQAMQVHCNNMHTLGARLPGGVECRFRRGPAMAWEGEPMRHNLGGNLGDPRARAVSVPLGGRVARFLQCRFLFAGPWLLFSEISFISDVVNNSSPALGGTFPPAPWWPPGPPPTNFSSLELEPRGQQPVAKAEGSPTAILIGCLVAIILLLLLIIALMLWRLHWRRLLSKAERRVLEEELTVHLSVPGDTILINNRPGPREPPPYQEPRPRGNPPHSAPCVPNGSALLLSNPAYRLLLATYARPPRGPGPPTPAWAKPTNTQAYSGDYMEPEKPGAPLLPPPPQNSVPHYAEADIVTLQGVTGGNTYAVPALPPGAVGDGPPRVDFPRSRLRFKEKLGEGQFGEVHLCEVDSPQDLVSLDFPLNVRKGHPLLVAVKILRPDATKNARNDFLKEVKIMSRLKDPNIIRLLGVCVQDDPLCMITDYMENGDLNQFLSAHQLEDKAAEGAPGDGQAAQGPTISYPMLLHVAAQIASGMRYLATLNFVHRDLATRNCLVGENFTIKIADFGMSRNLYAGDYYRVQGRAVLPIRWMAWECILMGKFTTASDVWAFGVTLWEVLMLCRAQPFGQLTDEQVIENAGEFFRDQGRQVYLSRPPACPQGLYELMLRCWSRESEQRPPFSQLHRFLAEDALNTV

[12] = biological target: Tyrosine-protein kinase Yes (Homo sapiens, UniProt P07947); assay: Inhibition of YES
[13] = biological target: Proto-oncogene tyrosine-protein kinase Src (Homo sapiens, UniProt P12931); assay: Inhibition of Src
Proto-oncogene tyrosine-protein kinase Src, sequence (P12931 2-536 limits assumed): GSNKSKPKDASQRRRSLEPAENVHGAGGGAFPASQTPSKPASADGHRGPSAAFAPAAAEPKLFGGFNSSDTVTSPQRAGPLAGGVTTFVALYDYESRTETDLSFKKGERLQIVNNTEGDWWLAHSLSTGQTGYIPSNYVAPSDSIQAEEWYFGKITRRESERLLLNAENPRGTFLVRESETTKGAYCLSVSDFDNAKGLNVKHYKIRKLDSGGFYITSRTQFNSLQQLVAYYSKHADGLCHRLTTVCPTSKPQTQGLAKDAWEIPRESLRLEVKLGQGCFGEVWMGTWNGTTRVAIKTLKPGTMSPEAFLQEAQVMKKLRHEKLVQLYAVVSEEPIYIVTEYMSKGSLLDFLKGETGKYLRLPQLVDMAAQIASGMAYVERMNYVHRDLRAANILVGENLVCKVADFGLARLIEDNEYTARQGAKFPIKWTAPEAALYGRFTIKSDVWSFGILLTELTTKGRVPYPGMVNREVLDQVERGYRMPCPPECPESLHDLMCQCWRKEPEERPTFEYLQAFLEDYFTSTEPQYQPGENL

[14] = biological target: Tyrosine-protein kinase Lyn (Homo sapiens, UniProt P07948); assay: Inhibition of Lyn
[15] = biological target: Tyrosine-protein kinase Lck (Homo sapiens, UniProt P06239); assay: Inhibition of LCK
[16] = biological target: Tyrosine-protein kinase ABL1 (Homo sapiens, UniProt P00519); assay: Inhibition of ABL
Focal adhesion kinase 1 = Focal adhesion kinase 1 (Homo sapiens, UniProt Q05397); assay: Inhibition of FAK
Focal adhesion kinase 1, sequence (Q05397 whole entry): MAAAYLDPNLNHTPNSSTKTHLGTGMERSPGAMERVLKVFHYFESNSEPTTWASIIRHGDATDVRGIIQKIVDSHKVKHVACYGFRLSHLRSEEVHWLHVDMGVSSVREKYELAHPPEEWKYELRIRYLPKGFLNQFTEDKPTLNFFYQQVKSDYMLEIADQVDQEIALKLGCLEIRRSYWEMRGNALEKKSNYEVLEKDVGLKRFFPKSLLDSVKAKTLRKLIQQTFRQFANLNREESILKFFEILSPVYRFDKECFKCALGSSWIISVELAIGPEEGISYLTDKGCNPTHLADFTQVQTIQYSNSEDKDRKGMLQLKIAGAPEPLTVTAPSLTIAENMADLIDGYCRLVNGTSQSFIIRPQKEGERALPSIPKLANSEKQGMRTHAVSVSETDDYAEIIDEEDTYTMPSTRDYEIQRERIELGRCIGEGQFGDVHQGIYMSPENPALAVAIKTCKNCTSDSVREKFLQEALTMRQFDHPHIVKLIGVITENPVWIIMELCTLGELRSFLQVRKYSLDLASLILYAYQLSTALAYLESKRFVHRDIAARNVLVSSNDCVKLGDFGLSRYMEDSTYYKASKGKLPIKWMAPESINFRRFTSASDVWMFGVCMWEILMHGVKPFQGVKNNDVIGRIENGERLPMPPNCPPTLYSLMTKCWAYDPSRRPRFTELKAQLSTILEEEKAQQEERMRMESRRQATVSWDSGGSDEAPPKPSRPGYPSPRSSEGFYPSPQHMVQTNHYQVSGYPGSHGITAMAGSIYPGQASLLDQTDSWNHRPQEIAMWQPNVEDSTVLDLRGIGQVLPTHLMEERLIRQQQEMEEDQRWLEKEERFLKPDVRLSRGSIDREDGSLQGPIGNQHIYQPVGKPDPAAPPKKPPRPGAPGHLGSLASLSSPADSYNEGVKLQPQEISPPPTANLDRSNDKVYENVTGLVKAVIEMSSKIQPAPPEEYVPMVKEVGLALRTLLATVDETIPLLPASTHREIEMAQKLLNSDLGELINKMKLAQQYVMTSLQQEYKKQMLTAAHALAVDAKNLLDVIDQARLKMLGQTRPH

[17] = biological target: Protein-tyrosine kinase 6 (Homo sapiens, UniProt Q13882); assay: Inhibition of BRK
Protein-tyrosine kinase 6, sequence (Q13882 whole entry): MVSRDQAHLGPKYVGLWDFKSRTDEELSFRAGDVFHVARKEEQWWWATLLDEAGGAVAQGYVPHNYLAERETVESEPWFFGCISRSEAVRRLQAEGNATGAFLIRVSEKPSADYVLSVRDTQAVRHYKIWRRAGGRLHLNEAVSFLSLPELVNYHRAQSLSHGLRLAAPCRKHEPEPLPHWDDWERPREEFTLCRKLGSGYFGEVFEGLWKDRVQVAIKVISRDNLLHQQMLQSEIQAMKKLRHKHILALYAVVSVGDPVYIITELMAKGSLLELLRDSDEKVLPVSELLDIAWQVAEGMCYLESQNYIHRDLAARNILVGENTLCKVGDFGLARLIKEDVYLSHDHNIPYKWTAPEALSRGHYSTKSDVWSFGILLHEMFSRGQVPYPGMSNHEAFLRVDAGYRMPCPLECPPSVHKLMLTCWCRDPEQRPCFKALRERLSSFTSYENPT

[18] = biological target: Glycogen synthase kinase-3 beta (Homo sapiens, UniProt P49841); assay: Inhibition of GSK3-beta
Glycogen synthase kinase-3 beta, sequence (P49841 whole entry): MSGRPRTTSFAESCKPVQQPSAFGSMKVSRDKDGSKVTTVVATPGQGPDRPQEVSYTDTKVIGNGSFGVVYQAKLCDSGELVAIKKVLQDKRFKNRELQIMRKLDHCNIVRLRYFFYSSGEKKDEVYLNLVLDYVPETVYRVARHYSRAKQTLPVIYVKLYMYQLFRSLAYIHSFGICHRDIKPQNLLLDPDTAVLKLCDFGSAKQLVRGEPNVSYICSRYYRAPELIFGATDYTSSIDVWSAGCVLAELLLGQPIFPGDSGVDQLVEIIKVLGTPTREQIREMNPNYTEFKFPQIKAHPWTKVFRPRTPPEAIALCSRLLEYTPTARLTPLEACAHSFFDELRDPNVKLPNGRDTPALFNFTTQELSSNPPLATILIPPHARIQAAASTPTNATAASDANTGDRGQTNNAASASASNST

A549 = assay: Antiproliferative activity against human A549 cells assessed as cell growth inhibition; assay type: cell-based
Calu-6 [19] = assay: Antiproliferative activity against human Calu6 cells assessed as cell growth inhibition; assay type: cell-based
NCI-H460 = assay: Antiproliferative activity against human NCI-H460 cells assessed as cell growth inhibition; assay type: cell-based
[20] = Antiproliferative activity against human KPL4 cells assessed as cell growth inhibition; assay type: cell-based
HepG2 = assay: Antiproliferative activity against human HepG2 cells assessed as cell growth inhibition; assay type: cell-based
[21] = Antiproliferative activity against human Huh1 cells assessed as cell growth inhibition; assay type: cell-based; conditions: HuH-1
HUVEC [22] = assay: Antiangiogenic activity in HUVEC assessed as inhibition of VEGF-induced cell proliferation after 4 days; assay type: functional, cell-based; conditions: Homo sapiens, 96 h
Outline: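 HUVECs maintained in RPMI1640 with 10% FCS, 50 μg/mL heparin and ECGS, then seeded at 3000 cells/well in RPMI1640 with 5% FCS and 20 ng/mL VEGF, with compound at serially diluted concentrations. Incubated at 37 °C, 5% CO₂. Read-out is Cell Counting Kit-8, absorbance at 450 nm. Inhibition = (1−T/C)×100 against untreated control.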

HCT-116 = assay: Antiproliferative activity against human HCT116 cells; assay type: cell-based
[23] = Oral bioavailability in nude mouse at 30 mg/kg by LC-MS/MS analysis; assay type: ADME, organism-based; conditions: in vivo; outline: as §2
Calu-6 [24] = assay: Antitumor activity against human Calu6 cells xenografted in BALB/c mouse assessed as tumor growth inhibition at 150 mg/kg, po qd for 11 days; assay type: functional, organism-based; design: dose 150 mg/kg
Outline: (§3)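 Female Balb/c nude mice carried s.c. flank Calu-6 xenografts, 5.0×10⁶ cells in Hanks' solution. At 200 mm³, mice were randomized into 4 groups (n = 5): vehicle, 150 mg/kg, sunitinib 80 mg/kg, or both. Each group dosed orally once daily for 11 days. Volume = 1/2 × long × short². Inhibition from volume change against control.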

Calu-6 [25] = assay: Antitumor activity against human Calu6 cells xenografted in BALB/c mouse assessed as tumor growth inhibition at 150 mg/kg, po qd for 11 days in presence of sunitinib; assay type: functional, organism-based; design: dose 150 mg/kg; outline: as §3

Row | Compound | inhibition at 4 µM (HUVEC [1]) [%] | inhibition at 20 µM (HUVEC [2]) [%] | half-life [3] [h] | AUC(0-t) at 24 h [4] [ng·h/mL] | IC50 [6] [µM] | IC50 (DLD-1) [µM] | IC50 (HCT-15) [µM] | IC50 (NCI-H441) [µM] | IC50 (MCF7) [µM] | IC50 (IGROV-1) [µM] | IC50 [7] [µM] | IC50 (PC-3) [µM] | IC50 (BXPC-3) [µM] | IC50 (MKN-45) [µM] | IC50 (NCI-N87) [µM] | IC50 (Huh-7) [µM] | IC50 [8] [µM] | IC50 (CCRF-CEM) [µM] | IC50 [9] [µM] | IC50 [10] [µM] | also measured
1 | COc1ccc(C(=O)NC[C@H](O)CO)cc1/C=C/c1ccc(Cl)cc1 | 41 | 93 | 8.5 | 90200 | 61 | 28 | 29 | 34 | 63 | 1.4 | 12 | 17 | 51 | 26 | 52 | 27 | 50 | 30 | > 50 | > 50 | bioavailability [5]: 90%; IC50 [11]: > 50 µM; IC50 [12]: > 50 µM; IC50 [13]: > 50 µM; IC50 [14]: > 50 µM; IC50 [15]: > 50 µM; IC50 [16]: > 50 µM; IC50 (Focal adhesion kinase 1): > 50 µM; IC50 [17]: > 50 µM; IC50 [18]: > 50 µM; IC50 (A549): 18 µM; IC50 (Calu-6 [19]): 54 µM; IC50 (NCI-H460): 24 µM; IC50 [20]: 15 µM; IC50 (HepG2): 28 µM; IC50 [21]: 30 µM; IC50 (HUVEC [22]): 0.25 µM; IC50 (HCT-116): 21 µM
2 | COc1ccc(C(=O)NC[C@@H](O)CO)cc1/C=C/c1ccc(Cl)cc1 | 38 | 86 | 7.8 | 86400 | 46 | 19 | 20 | 25 | 65 | 0.92 | 9.5 | 24 | 27 | 5.7 | 52 | 29 | 38 | 20 | > 50 | > 50 | bioavailability [23]: 100%; TGI (Calu-6 [24]): Active; TGI (Calu-6 [25]): Active; IC50 [11]: > 50 µM; IC50 [12]: > 50 µM; IC50 [13]: > 50 µM; IC50 [14]: > 50 µM; IC50 [15]: > 50 µM; IC50 [16]: > 50 µM; IC50 (Focal adhesion kinase 1): > 50 µM; IC50 [17]: > 50 µM; IC50 [18]: > 50 µM; IC50 (A549): 13 µM; IC50 (Calu-6 [19]): 40 µM; IC50 (NCI-H460): 15 µM; IC50 [20]: 4.9 µM; IC50 (HepG2): 16 µM; IC50 [21]: 30 µM; IC50 (HUVEC [22]): 0.48 µM; IC50 (HCT-116): 13 µM
